Screens from PubChem.
The full list was thinned out, with hits kept by preference.
Bfl-1 A1 inh = caspase 3/7 activation in MEF A1-2A-BIM cells, primary screen, A1 inhibitor project, cell-based, luminescence, HTS. Caspase-Glo 3/7 luminescence, 3 h; percent of clofoctol response, vehicle zero. caspase activation, % (no concentration beside the values). actives 0.066% (n = 330,000). AID 2462, 2010;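 active = over half of replicate activation scores above 10%, or exactly half above 10 with the replicate mean above 10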
CHOP inh = inhibitors of CHOP promoter induction, primary screen, cell-based, unfolded protein response, luciferase reporter. CHO-K1 CHOP-promoter luciferase, tunicamycin-induced, 15-18 h. inhibition, % at 10 µM. actives 3.8% (n = 220,000);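 active = compounds that reduced the stress-induced luciferase reporter signal by more than about 70% of percent inhibition, limit read from the data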;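 note: 0% = tunicamycin plus vehicle and 100% = wells without tunicamycin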
XBP1 UPR activ = activators of adaptive XBP1 UPR arm, primary screen, cell-based, CHO-XBP1 luciferase reporter, luminescence, uHTS; IRE1-XBP1 UPR activation; percent of tunicamycin response, DMSO as zero; activation, % at 20 µM; actives 0.33% (n = 330,000); AID 463104, 2010;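 active = versus positive control, 20 µM dose yields 30% or more activation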;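 note: 100% = tunicamycin at 10 µg/mL and 0% = DMSO only wells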
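Material: CHO cell line with stable XBP1 luciferase reporter; schedule: 16-18 h cell attachment at 37 °C, then 6 h compound exposure; signal: glow luminescence from Steady-Glo reagent; medium: serum-containing F12 medium, 10% FBS; benchmarks: tunicamycin 10 µg/mL and vehicle-only wells; read-out: percent activation relative to tunicamycin reference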
UPR CHOP act = activators of apoptotic CHOP UPR arm, primary screen, cell-based, CHO-CHOP luciferase reporter, luminescence, uHTS; AID 449763, 2010; actives 0.34% (n = 330,000); UPR activation; percent of tunicamycin response over DMSO baseline; activation, % at 10 µM;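 active = at 10 µM dose, activation of 40% or more, normalized to positive control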;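 note: 100% = tunicamycin at 10 µg/mL and 0% = DMSO alone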
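Test system: CHO CHOP reporter cells. Input: 500 CHO-CHOP cells per well. Medium: F12 with 10% FBS. Technique: luciferase luminescence. Measure: percent activation relative to tunicamycin control. Dosing: 10 µM compound, 0.5% DMSO. Timing: 16-18 h cell attachment, then 6 h compound exposure, 37 °C.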
An asterisk follows results filed as active; / = no result shown; ! = not confirmed by another sample.

SMILES	Bfl-1 A1 inh	CHOP inh	XBP1 UPR activ	UPR CHOP act
CC(C)(C)c1ccc(O)c(/C=N\O)c1	2	78*	2	5
CC(C)c1ccc(/C=c2\sc3nc(-c4ccncc4)nn3c2=O)cc1	1	71*	2	2
Cc1ccccc1N(CC(=O)NC1CCCC1)C(=O)c1oc(C(C)(C)C)cc1C	1	15	-5	-1
COC(=O)NC(NC(=S)Nc1cccc(C)c1)C(Cl)(Cl)Cl (stereo not given)	0	14	-1	2
Cc1c(C(=O)Nc2ccc(F)c(F)c2)oc2ccc(S(=O)(=O)N3CCCCC3)cc12	0	75*	-1	4
Cc1ccc(C(=O)Nc2ccccc2C(=O)NCc2cccnc2)cc1	0	/	-1	-1
CC(=O)c1ccc(S(=O)(=O)NCCC(=O)NC(C)c2ccncc2)cc1 (stereo not given)	/	/	-3	-1
CN(C)S(=O)(=O)c1cccc(NC(=S)N/N=C/c2cc(Br)ccc2O)c1	0	72*	3	-1
COc1cccc(/C=N/Nc2ncnc3scc(-c4ccccc4)c23)c1OC	0	71*	10	2
Cc1cc(C)nc(NS(=O)(=O)c2ccc(N/C=C\C(=O)c3ccc(Cl)cc3)cc2)n1	0	82*	4	-2
Cc1ccc2nc3c(cc2c1)c(NC(=O)c1ccccn1)nn3CC(C)C	-1	41	0	0
COc1ccc(Nc2nc(Cl)nc(N3CCN(c4ccc(OC)cc4)CC3)n2)cc1	2	93*	-3	2
O=C(c1ccc(COc2ccccc2Cl)o1)N1N=C(C(F)F)CC1(O)C(F)F (stereo not given)	1	75*	-3	0
CCCCCCCCCCCCCCCC[n+]1ccc(C(N)=O)cc1	1	70*	-1	1
CCn1cc(C(=O)NCCCN2CCCC(C)C2)c(=O)c2cc(S(=O)(=O)N(C)C3CCCCC3)ccc21 (stereo not given)	0	/	2	3
Cc1noc(C)c1CSCC(=O)N(C)CC(=O)Nc1ccc(Cl)c(Cl)c1	9.7*	/	-1	0
C=CCn1c(SCC(=O)Nc2sccc2C(N)=O)nc2ccc(Cl)cc2c1=O	0	78*	-4	2
CCCCOC(=O)c1ccc(NC(C)=O)cc1	0	62	2	5
CCCCCCNC(=O)c1cn(CC)c2cc(N3CCN(C)CC3)c(F)cc2c1=O	2	/	3	0
O=C(N[C@@H](Cc1ccccc1)C(=O)N[C@@H](Cc1ccccc1)C(=O)O)OCc1ccccc1	0	/	0	2
Cc1ccc(CSc2nc3ccccc3cc2C=O)cc1	1	-7	27	2
CCOc1ccc(NC(=O)Cn2nnc3c(cnn3-c3ccc(F)cc3)c2=O)cc1	-1	72*	2	0
Cc1ccccc1-c1nc(CS(=O)(=O)CC(=O)Nc2cc(F)ccc2F)c(C)o1	2	78*	-1	-1
CS(=O)(=O)N(CC(=O)N1CCN(C(c2ccccc2)c2ccccc2)CC1)C1CCCCC1	-1	79*	3	-1
CCOC(=O)c1ccc(Nc2nc(=O)c3cccnc3s2)cc1	-2	19	1	1
SMILES	Bfl-1 A1 inh	CHOP inh	XBP1 UPR activ	UPR CHOP act
COc1cccc(NC(=O)Nc2ccc(C)c(Cl)c2)c1	-1	88*	0	8
Cn1c(=O)c(C(=O)Nc2ccccn2)c(O)c2ccccc21	-7	72*	-2	4
Cc1cccc(NC(=O)CN2C(=O)N/C(=C/c3ccc(C)s3)C2=O)c1	-2	92*	2	4
CCC1Sc2ccc(S(=O)(=O)N3CCN(c4ccccc4)CC3)cc2NC1=O (stereo not given)	0	/	-6	1
C=CCN1CCN(C(=O)c2ccc3c(c2)OCO3)CC1	0	/	-1	-1
COc1ccccc1CCC(=O)Oc1ccccc1C#N	0	/	-2	0
O=C(CCC1CCCC1)NNC(=O)c1cccc(Cl)c1	-1	/	-3	1
CCOc1ccc(NC(=O)CCSc2nc3c(c(CC)c2C#N)C(=O)CC(C)(C)C3)cc1	0	54	-3	-4
COc1ccccc1/C=C/C=N/n1c(C2CCCCC2)n[nH]c1=S	0	94*	3	2
CCCCCCCC[n+]1cccc(C(=O)N(CC)CC)c1	1	-10	-4	-1
CC1=C(C(=O)OC2CCCCC2)C(c2cccs2)n2c(nc3ccccc32)N1 (stereo not given)	0	84*	3	2
C=CCn1c(SCC#N)nnc1-c1ccc2ncccc2c1	0	-9	-2	3
CCOC(=O)c1oc2ccc(S(=O)(=O)n3nc(-c4ccc(OC)cc4)cc3N)cc2c1C	0	60	-4	2
Cc1nnc(SCC(=O)Nc2ccc(-c3nc4ccccc4s3)cc2)s1	-10	86*	/	/
CCOC(=O)N1CCC(Nc2c(OCC)c(=O)c2=O)CC1	1	4	-3	1
CCCC(=O)Nc1nnc(SCC(=O)Nc2nc(C)cs2)s1	-1	/	-3	1
Cc1ccc(NC2=CC(=O)C(=O)c3ccccc32)cc1	1	12	17	45*
CCN(CC)S(=O)(=O)c1ccc(Cl)c(NC(=O)c2cc(Cl)cc(Cl)c2)c1	1	89*	3	8
CC1CN(c2nc3ccccc3cc2-c2ccccc2)CC(C)O1 (stereo not given)	-1	11	1	1
Cc1ccc(-c2noc(CSc3nnc(Cc4ccccc4)n3-c3ccc(Cl)cc3)n2)cc1	-1	81*	-4	1
C(=N\Nc1nc(-c2ccccn2)nc2ccccc12)/c1ccccc1	-2	88*	13	527*
Cc1ccc(N2CCN(c3ccc(C)cc3)C2c2cccnc2)cc1	0	76*	-3	1
CCN(CC)C(=O)c1ccc(/C=C/c2c[nH]c3ccccc23)[n+](C)c1	1	-31	1	-2
O=S(=O)(Cc1ccccc1)Oc1ccccc1	1	/	4	0
COc1cc(/C=C2/CCC/C(=C\c3cc(O)c(OC)c(Cl)c3)C2=O)cc(Cl)c1O	1	80*	19	40
Cc1cccc(C)c1NC(=O)[C@@]1(CC(=O)O)CC(/C=C/c2ccccc2)=NO1	-1	/	/	/
O=C(Nc1ccon1)c1ccc(OC2CCCC2)cc1	-3	78*	0	7
Cc1ccc(CNc2oc(COc3ccccc3Cl)nc2C#N)cc1	0	85*	-4	1
